Test [1] deals with Mycobacterium tuberculosis. Briefly: Antimicrobial activity against Mycobacterium tuberculosis H37Ra after 5 days by serial macrobroth dilution method. The class given is functional, organism-based. To be noted: 120 h. The essentials: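 M. tuberculosis H37Ra in 7H9 with 0.5% glycerol, 10% ADC and 0.05% Tween80. Serial macrobroth dilution 128–0.5 μg/mL, log-phase inoculum to final OD600 0.005, 37°C, 200 rpm. Growth read visually at 5 days. No-compound and DMSO controls included. Three biological replicates averaged.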

For test [2], the system named is Mycolicibacterium smegmatis. Nature of the test: Antimicrobial activity against Mycobacterium smegmatis (MC2) 155 after 24 hrs by serial macrobroth dilution method. The class given is functional. The following applies: (MC2) 155, 24 h. The essentials: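 Serial macrobroth dilution, 128–0.5 μg/mL in LBT (LB + 0.05% Tween80). Log-phase mc²155 inoculated to final OD600 0.005, incubated 37°C at 200 rpm. Growth scored by eye after 24 h. No-compound and DMSO controls included. Figure data are the average of three biological replicates.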
Background: Dilution methods test growth across graded concentrations, often in twofold steps.

Test [3] concerns Mycolicibacterium smegmatis. Nature of the test: (§1) Inhibition of NDH2 in Mycobacterium smegmatis (MC2) 155 membranes assessed NADH oxidation relative to control. The essentials:
(§2)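 M. smegmatis membranes at 50 μg/mL in 20 mM sodium phosphate pH 8.0 at 37°C, with compound (0–200 μM) preincubated 30 s. Reaction started with 200 μM NADH; A340 followed (ε 6.22 mM⁻¹cm⁻¹), activity in μmol NADH/min/mg. Data normalized to uninhibited activity, IC50 by log(inhibitor) vs response fit. Mean of three independent experiments.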

Test [4] is described as follows: Inhibition of Mycobacterium tuberculosis NDH2.
In test [5] the test system is Mycolicibacterium smegmatis. Nature of the test: Bactericidal activity against Mycobacterium smegmatis at 500 uM after 3 to 24 hrs by colony forming unit count method. It counts as functional, organism-based. The essentials:
(§3)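 Cultures grown in LBT to OD600 ~0.5, then dosed at 8.9 μM per OD600, or CCCP at 500 μM; no-compound and DMSO controls. OD600 taken at 0, 3, 9 and 24 h. CFU at 0, 9 and 24 h: cells washed, diluted in PBS + 0.05% Tween80, spotted on LBT (Miles–Misra), counted after 3 days at 37°C (5–50 colonies). Three biological replicates.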

Test [6] deals with Mycolicibacterium smegmatis. Nature of the test: Inhibition of NDH2 in Mycobacterium smegmatis (MC2) 155 membrane assessed inhibition of oxygen consumption relative to control. The essentials: (§4)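 Clark-type O2 electrode, 2 mL mix at 37°C, calibrated to 220 nmol O2/mL with air-saturated 20 mM sodium phosphate pH 8.0. M. smegmatis membrane vesicles (French press, 100,000 × g pellet) driven by 10 mM NADH. Test range 0–80 μM; TPZ 0–200 μM. Controls: 80 μM comparators, DMSO, 200 μM KCN, no compound. Two-tailed t-test, p<0.05.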

Test [7] can be described thus: as §1. More on the design: species or system Mycolicibacterium smegmatis. The essentials: as §2
For test [8], the system named is Mycolicibacterium smegmatis. Briefly: Bacteriostatic against Mycobacterium smegmatis at 4.8 ug/ml after 3 to 24 hrs by colony forming unit count method. It counts as functional, organism-based. The essentials: as §3
Test [9] deals with Mycolicibacterium smegmatis. Briefly: Bactericidal activity against Mycobacterium smegmatis at 8.9 uM after 3 to 24 hrs by colony forming unit count method. It counts as functional, organism-based. The essentials: as §3
The test system of test [10] is Mycolicibacterium smegmatis. Briefly: Effect on NDH2 in Mycobacterium smegmatis (MC2) 155 membrane assessed increase in oxygen consumption relative to control. The essentials: as §4

In brackets after ≈: the same amount, converted by molar mass. Activity calls are given as the source filed them. The rule behind the calls is not given here. Where only a bound is given, the exact number is not on record here.

A word on the IC50: it is the concentration needed to halve the response being measured. Read a high IC50 as a need for much substance. By MIC is commonly meant the lowest concentration found to suppress growth. With `FC(F)(F)c1ccc2c(c1)N(CCC[P+](c1ccccc1)(c1ccccc1)c1ccccc1)c1ccccc1S2.[Cl-]`, it took 1 µg/mL to reach half-maximal inhibition in [1] (IC50). This compound also showed an MIC in test [2] of 12 µg/mL.
Turning to `C=C(C)[C@H]1Cc2c(ccc3c2O[C@@H]2COc4cc(OC)c(OC)cc4[C@@H]2C3=O)O1`, in test [3], the inhibition result was “inactive”.
In turn, `CN(C)CCCN1c2ccccc2Sc2ccc(Cl)cc21` [CHLORPROMAZINE] gave an IC50 in [4] of 10 µM. In [1], the lowest concentration to inhibit growth (MIC) was 10 µg/mL (≈ 31.4 µM).
With `FC(F)(F)c1ccc2c(c1)Nc1ccccc1S2`, the IC50 in test [1] was > 64 µg/mL. For the same compound, the MIC in test [2] is > 64 µg/mL.
As to `N#CC(C#N)=NNc1cccc(Cl)c1`, in [5], the result was Active.
In the case of `[Cl-].c1ccc([P+](CCCN2c3ccccc3Sc3ccccc32)(c2ccccc2)c2ccccc2)cc1`, the INH in test [6] was 40 µM. In addition, in test [7], the IC50 amounted to 15.1 µM. Also, the result in test [8] was Active. Besides, in [2], the MIC is 4 µg/mL.
As for `c1ccc2c(c1)Nc1ccccc1S2` [PHENOTHIAZINE], in test [3], the inhibition entry is “inactive”. In addition, the IC50 in test [1] is > 64 µg/mL. Further, in test [2], the MIC is > 64 µg/mL. Further, in test [9], the result was inactive.
Consider `CC(CN1c2ccccc2Sc2ccccc21)N(C)C` (stereo not drawn) [PROMETHAZINE], for which the MIC in [1] stood at 20 µg/mL (≈ 70.3 µM).
On to `CCC[P+](c1ccccc1)(c1ccccc1)c1ccccc1.[Br-]`, for which the outcome in test [10] was Active. Moreover, the inhibition result in test [3] was “inactive”. Also, in [1], the IC50 was > 128 µg/mL. For the same compound, the MIC in [2] is > 128 µg/mL. The result in test [9] was inactive.
Turning to `CN1CCN(CCCN2c3ccccc3Sc3ccc(C(F)(F)F)cc32)CC1` [TRIFLUOPERAZINE], the INH in [6] worked out at 100 µM. The IC50 was 12 µM in test [4], 60.1 µM in test [7] and 8 µg/mL (≈ 19.6 µM) in test [1]. Besides, it took 64 µg/mL (≈ 157 µM) to inhibit growth in test [2] (MIC).
In turn, `CN(C)CCCN1c2ccccc2Sc2ccccc21` [PROMAZINE] yielded an IC50 in [1] of 128 µg/mL (≈ 450 µM). For the same compound, in test [2], the MIC is > 128 µg/mL.
For `Clc1ccc2c(c1)Nc1ccccc1S2`, the IC50 in test [1] was > 64 µg/mL. In addition, the minimum inhibitory concentration (MIC) in test [2] was > 64 µg/mL.
`Clc1ccc2c(c1)N(CCC[P+](c1ccccc1)(c1ccccc1)c1ccccc1)c1ccccc1S2.[Cl-]` yielded an IC50 in test [1] of 1 µg/mL. This compound also returned an MIC in test [2] of 6 µg/mL.

The values are drawn from ChEMBL document CHEMBL3352574, “Incorporation of triphenylphosphonium functionality improves the inhibitory properties of phenothiazine derivatives in Mycobacterium tuberculosis” (Bioorg Med Chem, 2014).
